Casp6 inh: blocks human caspase-6 cleavage activity. P55212. purified caspase-6, Z-VEID-R110 cleavage fluorescence. inhibition, % at 12.5 µM. 350,000 tested, 0.53% active;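 active = mean inhibition across replicates at least about 35%, with every replicate also reaching that limit, limit read from the data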
Target sequence (P55212 24-179 limits assumed): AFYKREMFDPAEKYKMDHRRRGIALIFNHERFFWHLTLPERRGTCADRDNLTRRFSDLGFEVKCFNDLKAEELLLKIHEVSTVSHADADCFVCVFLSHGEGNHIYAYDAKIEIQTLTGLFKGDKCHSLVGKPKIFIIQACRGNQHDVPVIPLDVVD
Target sequence (P55212 194-293 limits assumed): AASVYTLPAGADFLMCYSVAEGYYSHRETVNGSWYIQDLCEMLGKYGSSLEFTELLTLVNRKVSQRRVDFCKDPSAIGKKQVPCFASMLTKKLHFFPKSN
FGF22 binding-1: binders of recombinant human FGF22 by thermal shift; Q9HCT0; SYPRO orange fluorescence; percent of sucrose octasulfate shift, DMSO zero; activity (Tm shift, normalised), % at 9.99 µM; 340,000 tested, 1.5% active;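 active = mean Tm shift, scaled 0 neutral to 100 positive control, at about 1.3% or above, every replicate too, limit read from the data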
Target sequence (Q9HCT0 whole entry, looked up): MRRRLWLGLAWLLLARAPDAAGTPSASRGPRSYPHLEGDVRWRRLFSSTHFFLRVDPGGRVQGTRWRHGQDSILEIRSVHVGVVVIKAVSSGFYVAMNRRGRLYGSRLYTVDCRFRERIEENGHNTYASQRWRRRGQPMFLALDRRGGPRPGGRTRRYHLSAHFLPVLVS
SIRT5 block: sirtuin-5 (human) deacylase inhibition | Q9NXA8 | Purified SirT5, succinyl-peptide AMC, trypsin-coupled fluorescence | inhibition, % at 15 µM | 330,000 tested, 1.1% active; in the data active = inhibition above about 15%
UCH37 inh: human UCH37 deubiquitinating enzyme inhibition | Q9Y5K5 | purified proteasome/UCH37, Ub-AMC cleavage fluorescence | inhibition, % (no concentration beside the values) | 330,000 tested, 0.33% active;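 active = mean inhibition over replicate wells above about 20%, limit read from the data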
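Assay system: Proteasome-bound UCH37. Buffer or medium: pH 7.4 Tris-HCl (50 mM) with ovalbumin, ATP-MgCl2, DTT. Incubation: 30 min preincubation with enzyme, 25 min cleavage at room temperature. Measured by: fluorescence, ex 355 nm, em 460 nm. Read-out basis: percent inhibition. Control set: wells without proteasome as full block, compound-free enzyme plus substrate as uninhibited.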
NSD2 HMT inh: inhibitors of human histone methyltransferase NSD2; 310,000 tested, 0.54% active; AID 743445; O96028; NSD2 peptide methylation, AlphaScreen, 120 min; inhibition, % at 12.5 µM; in the data active = inhibition above about 50%
FGF22 binding-2: binders of human FGF22 by thermal shift | shares compounds with FGF22 binding-1 | recombinant FGF22 thermal shift, SYPRO orange fluorescence | thermal shift activity, °C (ΔTm) at 38 µM | 1,000 tested, 2% active;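 active = fitted rise in melting shift crosses a set limit at or below the top valid dose tested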
TSA no protein: compound-only SYPRO artifact for FGF22 binders; shares compounds with FGF22 binding-1; compound-only SYPRO orange thermal shift counter-screen, no protein; AC50, µM (series often up to 38 µM); 1,000 tested, 2% active;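 active = rising signal whose fitted curve reaches the 0.54 level within the top valid dose, showing a melting point, actives reach about 13 µM in these data; inactive = the rest, including activity in the opposite direction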; note: value is where the raw curve crosses a fixed level and not half-maximal
Numbers stand for hits; . = inactive; / = no result shown; ! = not confirmed by another sample. A selection: hits, their analogues and other compounds. The true share with any hit is near 2.6%.

SMILES	Casp6 inh	FGF22 binding-1	SIRT5 block	UCH37 inh	NSD2 HMT inh	FGF22 binding-2	TSA no protein
C[C@H]1CN([C@@H](C)CO)C(=O)Cc2cc(NC(=O)Nc3ccccc3)ccc2O[C@@H]1CN(C)Cc1ccncc1	.	.	/	/	/	/	/
O=C([C@H]1[C@H](CO)[C@H]2Cn3c(cccc3=O)[C@@H]1N2CCC(F)(F)F)N1CCCCC1	.	.	.	/	/	/	/
O=C(CCS(=O)(=O)c1ccc(Cl)cc1)NCCC1=CCCCC1	.	.	.	.	.	/	/
CCOC(=O)C(=NNc1ccccc1Cl)N1CCN(C)CC1	/	/	/	.	/	/	/
CCCn1c(SCC(=O)NC2CCCC2)nnc1-c1ccccn1	.	.	.	.	.	/	/
COc1ccccc1S(=O)(=O)N(C)C[C@@H]1Oc2cc(C#CCC(C)C)ccc2S(=O)(=O)N([C@@H](C)CO)C[C@H]1C	.	21	30	/	/	.	.
Cc1[nH]c2ccccc2c1C(=O)C(=O)NCCOc1ccccc1	.	17	.	.	.	.	.
COc1ccc(C=NNC(=O)c2ccc[nH]2)cc1	/	/	/	.	/	/	/
O=C(C[C@@H]1CC[C@H](NC(=O)c2ccc3c(c2)OCO3)[C@H](CO)O1)NCc1ccc(Oc2ccccc2)cc1	.	16	.	/	/	.	.
COc1ccccc1NC(=O)N[C@@H]1CC[C@@H](CCn2cc(-c3ccccc3OC)nn2)O[C@@H]1CO	.	1.7	.	/	/	.	.
C[C@H]1CN([C@@H](C)CO)S(=O)(=O)c2ccc(C#CC3CCCCC3)cc2O[C@@H]1CN(C)C	.	1.3	.	/	/	.	.
C[C@@H]1CN([C@H](C)CO)S(=O)(=O)c2ccc(C3=CCCC3)cc2O[C@@H]1CN(C)C(=O)Nc1ccc2c(c1)OCO2	.	1.2	.	/	/	.	.
CNC(=O)C[C@@H]1CC[C@@H]2[C@H](COc3ccc(NC(=O)c4cccc(F)c4)cc3C(=O)N2C)O1	.	16!	.	/	/	.	.
CO[C@@H](CN(C)S(=O)(=O)c1cccc(Cl)c1)[C@@H](C)CN([C@@H](C)CO)S(=O)(=O)c1cccc(Cl)c1	.	1.5	.	/	/	.	.
Cc1cccc(NC(=O)COC(=O)COc2ccc3c(c2)CCC3)c1	.	.	.	.	.	/	/
O=C(C[C@H]1CC[C@@H](NC(=O)Nc2cc(F)ccc2F)[C@@H](CO)O1)Nc1ccc(-c2ccccc2)cc1	.	1.3	.	/	/	.	.
CCOC(=O)c1cc(N2CCCCC2)nc2ccccc12	.	.	/	.	.	/	/
CN1c2ccc(-c3ccc(F)cc3)cc2[C@@H]2[C@@H](CCN2C(=O)c2cccc(F)c2)[C@@H]1CO	.	.	.	/	/	/	/
CC(=NNc1nc2c(s1)CCCC2)c1ccccc1	/	/	/	.	/	/	/
CCCNC(=O)C[C@H]1C[C@H]2c3cc(NC(=O)Nc4ccccc4F)ccc3O[C@H]2[C@@H](CO)O1	.	.	/	/	/	/	/
CC(C)(C)NC(=O)CN(Cc1ccc2c(c1)OCO2)C(=O)CNS(=O)(=O)c1ccc(F)cc1	/	.	.	.	.	/	/
O=Cc1ccccc1-n1cncn1	/	.	.	.	.	/	/
COc1cccc(CNC(=O)C2(C)CCCCN2C)c1 (stereo not given)	.	2.6	.	/	.	.	.
COc1ccc(Cc2nnc(-c3ccccc3)o2)cc1	.	17	.	.	.	.	.
C/C(=N\NC(=O)c1ccc(NS(=O)(=O)c2cccs2)cc1)c1cccs1	/	1.5	.	/	.	.	.
SMILES	Casp6 inh	FGF22 binding-1	SIRT5 block	UCH37 inh	NSD2 HMT inh	FGF22 binding-2	TSA no protein
O=C(Nc1ccccc1)O/N=C/c1ccc(F)cc1	.	1.4	.	/	.	.	.
Cc1nc2ccccc2c2oc(C(=O)NCc3ccc4c(c3)OCO4)cc12	.	11	.	.	/	.	6.3µM
C[C@H](CO)N1C[C@H](C)[C@H](CN(C)C(=O)Nc2ccccc2)Oc2cc(C#Cc3ccccc3)ccc2S1(=O)=O	.	.	.	/	/	/	/
Cc1cc(C(=O)NN=Cc2ccc(-c3ccc(C)c(Cl)c3)o2)n[nH]1	/	/	/	.	/	/	/
O=C1O[C@H](CO)[C@@H](O)[C@H](O)[C@H]1O	.	.	.	/	/	/	/
Cc1ccc(S(=O)(=O)Nc2ccc3c(c2)C(=O)N([C@H](C)CO)C[C@@H](C)[C@H](CN(C)Cc2ccncc2)OCCCC[C@@H](C)O3)cc1	.	.	.	/	/	/	/
CC(=O)Nc1ccc2sc(C)nc2c1	.	38	.	.	.	.	.
CN(NS(=O)(=O)c1ccccc1)c1nc2ccccc2nc1C(F)(F)F	/	/	/	.	.	/	/
C[C@H]1CN([C@@H](C)CO)C(=O)c2cc(NC(=O)C3CC3)ccc2O[C@@H]1CN(C)Cc1ccc(C(=O)O)cc1	.	.	.	/	/	/	/
Cc1ccc(C(=O)Nc2nnc(CC(=O)N/N=C/c3ccc(O)c(O)c3)s2)cc1	.	.	.	/	.	/	/
COc1cccc2cc(S(=O)(=O)c3ccc(C)cc3)c(=NNS(=O)(=O)c3ccc(C)cc3)oc12	/	/	/	.	/	/	/
CCCn1c(SCC(=O)Nc2cc(Cl)ccc2OC)n[nH]c1=O	/	/	/	.	.	/	/
O=[N+]([O-])c1ccc(S(=O)(=O)Nc2nnc(C(F)(F)F)s2)cc1	.	1.5	.	.	.	.	.
CCOC(=O)c1c(C)[nH]c(C)c1C(=O)COC(=O)/C=C/c1ccccc1[N+](=O)[O-]	.	2.0	.	.	.	.	.
O=C(C[C@H]1C[C@H]2c3cc(NC(=O)NC4CCCC4)ccc3O[C@H]2[C@@H](CO)O1)NCCN1CCCCC1	.	19	.	/	/	.	.
C[C@H](CO)N1C[C@H](C)[C@H](CN(C)C(=O)Nc2ccc3c(c2)OCO3)Oc2cc(C3=CCCC3)ccc2S1(=O)=O	.	1.8	.	/	/	.	.
COc1ccccc1NC(=O)COC(=O)/C=C/c1ccccc1[N+](=O)[O-]	/	/	/	.	.	/	/
CCN1CCN(c2ncnc3c2cnn3-c2ccccc2)CC1	.	.	.	.	/	/	/
COCCNC(=O)C[C@H]1C=C[C@H](NC(=O)NC2CCCC2)[C@@H](CO)O1	.	.	.	/	/	/	/

High-throughput results as filed in PubChem.
